Results published in ChEMBL document CHEMBL1132309, “(R)-3,3,3-Trifluoro-2-hydroxy-2-methylpropionamides are orally active inhibitors of pyruvate dehydrogenase kinase” (J Med Chem, 1999).
The source made the active and inactive calls. The calls are words filed in the database; no cut-off is given here.

Legend:
[1] = target: pyruvate dehydrogenase kinase (Sus scrofa); test: In vitro inhibitory activity against Pyruvate dehydrogenase kinase by primary enzymatic assay
[2] = target: T1, Pyruvate dehydrogenase kinase (Rattus norvegicus) (UniProt Q63065+A6IPZ9+Q64536+O54937); test: In vivo inhibition of pyruvate dehydrogenase kinase, reduced lactate level in normal 24 hr r fasted rats at 10 umol/kg oral dose; type: functional, organism-based; parameters: scale not given: the % may be the effect or the level left
[3] = target: T1, Pyruvate dehydrogenase kinase (Rattus norvegicus); test: In vivo inhibition of pyruvate dehydrogenase kinase, reduced lactate level in normal 24 hr r fasted rats at 1 umol/kg oral dose; type: functional, organism-based; parameters: scale not given: the % may be the effect or the level left
[4] = target: Pyruvate dehydrogenase kinase (Homo sapiens, UniProt Q15119+Q15120+Q16654+Q15118); test: […] inhibion of pyruvate dehydrogenase kinase, increased oxidation of lactate; type: functional
How it was run: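 Human fibroblasts, modified Ofenstein assay: conversion of [14C]lactate to 14CO2, taken as activation of the PDH complex. EC50 in μM ± standard error.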

[5] = target: T1, Pyruvate dehydrogenase kinase (Rattus norvegicus); test: In vivo inhibition of pyruvate dehydrogenase kinase, reduced lactate level in normal 24 hr r fasted rats at 3 umol/kg oral dose; type: functional, organism-based; parameters: scale not given: the % may be the effect or the level left
[6] = target: T1, Pyruvate dehydrogenase kinase (Rattus norvegicus); test: In vivo inhibition of pyruvate dehydrogenase kinase, reduced lactate level in normal 24 hr r fasted rats at 300 umol/kg oral dose; Not active; type: functional, organism-based
[7] = target: T1, Pyruvate dehydrogenase kinase (Rattus norvegicus); test: In vivo inhibition of pyruvate dehydrogenase kinase, reduced lactate level in normal 24 hr r fasted rats at 1 mmol/kg oral dose; type: functional, organism-based; parameters: scale not given: the % may be the effect or the level left
[8] = The maximum concentration of compound was measured at the dose of 30 umol/kg; type: ADME, organism-based; parameters: dose 30 umol/kg; conditions: rat, in vivo
How it was run: (§1)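 Oral dosing at 30, 100 and 300 μmol/kg. Blood plasma concentrations followed to give peak concentration and estimated half-life.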

[9] = The time to reach maximum concentration of compound was measured at the dose of 30 umol/kg; type: ADME, organism-based; conditions: rat, in vivo
How it was run: as §1

[10] = The biological half life the compound was measured at the dose of 30 umol/kg; type: ADME, organism-based; conditions: rat, in vivo
How it was run: as §1

[11] = target: T1, Pyruvate dehydrogenase kinase (Rattus norvegicus); test: In vivo inhibition of pyruvate dehydrogenase kinase, reduced lactate level in normal 24 hr r fasted rats at 30 umol/kg oral dose; type: functional, organism-based; parameters: scale not given: the % may be the effect or the level left
[12] = The area under the curve of compound was measured at the dose of 30 umol/kg; type: ADME, organism-based; conditions: rat, in vivo
How it was run: as §1

[13] = target: T1, Pyruvate dehydrogenase kinase (Rattus norvegicus); test: In vivo inhibition of pyruvate dehydrogenase kinase, reduced lactate level in normal 24 hr r fasted rats at 100 uMmol/kg oral dose; type: functional, organism-based; parameters: dose or concentration left out as unconfirmed
[14] = target: T1, Pyruvate dehydrogenase kinase (Rattus norvegicus); test: In vivo inhibition of pyruvate dehydrogenase kinase, reduced lactate level in normal 24 hr r fasted rats at 300 umol/kg oral dose; type: functional, organism-based; parameters: scale not given: the % may be the effect or the level left
[15] = The maximum concentration of compound was measured at the dose of 300 umol/kg; type: ADME, organism-based; parameters: dose 300 umol/kg; conditions: rat, in vivo
How it was run: as §1

[16] = The time to reach maximum concentration of compound was measured at the dose of 300 umol/kg; type: ADME, organism-based; conditions: rat, in vivo
How it was run: as §1

[17] = The area under the curve of compound was measured at the dose of 300 umol/kg; type: ADME, organism-based; conditions: rat, in vivo
How it was run: as §1

[18] = The maximum concentration of compound was measured at the dose of 100 umol/kg; type: ADME, organism-based; parameters: dose 100 umol/kg; conditions: rat, in vivo
How it was run: as §1

[19] = The area under the curve of compound was measured at the dose of 100 umol/kg; type: ADME, organism-based; conditions: rat, in vivo
How it was run: as §1

[20] = target: T1, Pyruvate dehydrogenase kinase (Rattus norvegicus); test: In vivo inhibition of pyruvate dehydrogenase kinase, reduced lactate level in normal 24 hr r fasted rats at 100 umol/kg oral dose; type: functional, organism-based; parameters: scale not given: the % may be the effect or the level left
[21] = The time to reach maximum concentration of compound was measured at the dose of 100 umol/kg; type: ADME, organism-based; conditions: rat, in vivo
How it was run: as §1

[22] = The biological half life the compound was measured at the dose of 100 umol/kg; type: ADME, organism-based; conditions: rat, in vivo
How it was run: as §1

For `C[C@](O)(C(=O)NC1CCCCC1)C(F)(F)F`, the IC50 [1] was 200000 nM.
`C[C@@H]1CN(C(=O)[C@@](C)(O)C(F)(F)F)[C@@H](C)CN1C(=O)c1ccc(C#N)cc1` gave a Control [2] of 74%, a Control [3] of 87% and an EC50 [4] of 57 nM. For the same molecule, the Control [5] was 90% and the IC50 [1] was 16.5 nM.
With `C[C@@](O)(C(=O)Nc1ccc(C(=O)N2CCCCC2)cc1Cl)C(F)(F)F` the EC50 [4] was 590 nM, the Control [6] was “inactive” and the IC50 [1] was 1500 nM.
For `C[C@@](O)(C(=O)Nc1ccccc1Cl)C(F)(F)F`, the EC50 [4] was 5400 nM, the Control [6] was “inactive” and the IC50 [1] was 300 nM.
In the case of `C[C@@](O)(C(=O)N1CCN(C(=O)c2ccc(C#N)cc2)CC1)C(F)(F)F`, the IC50 [1] is reported as 6700 nM.
With `C[C@@](O)(C(=O)Nc1ccc(C(=O)c2ccccc2)cc1Cl)C(F)(F)F` the IC50 [1] was 110 nM.
Molecule `C[C@](O)(C(=O)Nc1ccccc1Cl)C(F)(F)F` has an IC50 [1] of 9800 nM.
In the case of `C[C@@](O)(C(=O)NC1CCCCC1)C(F)(F)F`, the IC50 [1] is reported as 6200 nM.
For `C[C@@](O)(C(=O)Nc1ccc(S(=O)(=O)F)cc1Cl)C(F)(F)F`, the IC50 [1] was 77 nM.
`O=C([O-])C(Cl)Cl.[Na+]` showed a Control [7] of 70%.
For `CC(O)(C(=O)Nc1ccc(C(=O)c2ccccc2)cc1)C(F)(F)F` (single isomer, unassigned), the Control [6] was “inactive”.
Work on `C[C@@H]1CN(C(=O)[C@@](C)(O)C(F)(F)F)CCN1C(=O)c1ccc(C#N)cc1` yielded a Control [2] of 90%, a Cmax [8] of 23.8 µM and a Tmax [9] of 1.25 h. For the same molecule, the EC50 [4] was 250 nM, the IC50 [1] was 79 nM and the half-life [10] was 3 h. It also gave a Control [11] of 60%, an AUC [12] of 196 µM·h and a Control [13] of 67%.
With `C[C@@H]1CN(C(=O)[C@@](C)(O)C(F)(F)F)[C@@H](C)CN1Cc1ccccc1` the IC50 [1] was 82 nM.
Work on `C[C@@](O)(C(=O)Nc1ccccc1)C(F)(F)F` yielded an IC50 [1] of 35000 nM.
With `C[C@@H]1CN(C(=O)[C@@](C)(O)C(F)(F)F)CCN1C(=O)OCc1ccccc1` the IC50 [1] was 21 nM.
Molecule `C[C@@](O)(C(=O)Nc1ccc(S(=O)(=O)N2CCNCC2)cc1Cl)C(F)(F)F` has a Control [14] of 72%, an EC50 [4] of 17000 nM and an IC50 [1] of 55 nM. The Cmax [15] was 53.8 µM, the Tmax [16] was 6 h and the AUC [17] was 670 µM·h.
`C[C@@](O)(C(=O)Nc1ccc(C(=O)O)cc1Cl)C(F)(F)F` showed a Cmax [18] of 87.3 µM, an AUC [19] of 143 µM·h and a Control [20] of 70%. For the same molecule, the EC50 [4] was 1400 nM, the IC50 [1] was 90 nM and the Tmax [21] was 0.5 h. It also gave a half-life [22] of 4.6 h and a Control [11] of 98%.
With `COC(=O)c1ccc(NC(=O)[C@@](C)(O)C(F)(F)F)c(Cl)c1` the IC50 [1] was 120 nM.
In the case of `C[C@@](O)(C(=O)Nc1ccc(S(=O)(=O)N2CCCCC2)cc1)C(F)(F)F`, the IC50 [1] is reported as 9300 nM.
